Calls of active or inactive are those of the source. No cut-off for these calls is given here.
Experiments:
MCF7 = experiment: Cytotoxicity against human MCF7 cells assessed as growth inhibition after 24 hrs by MTT assay; type: functional, cell-based; conditions: MCF7, 24 h
Procedure, shortened: (§1)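 Cells seeded at 8000/well in RPMI-1640 with 10% heat-inactivated FBS and left to adhere 10 h. Compound then added in RPMI-1640 with 1% FBS and 0.1% DMSO for 24 h at 37 °C. MTT added for 4 h, formazan dissolved in DMSO, OD read at 590 nm. Inhibition calculated relative to control and zero-setting wells; IC50 derived from inhibition ratios; two experiments in triplicate.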

[1] = Cytotoxicity against human 3AO cells assessed as growth inhibition after 24 hrs by MTT assay; type: functional, cell-based; procedure, shortened: as §1
[2] = Cytotoxicity against human PC3 cells assessed as growth inhibition after 24 hrs by MTT assay; type: functional, cell-based; conditions: PC-3, 24 h; procedure, shortened: as §1
K562 = experiment: Cytotoxicity against human K562 cells assessed as growth inhibition after 24 hrs by MTT assay; type: functional, cell-based; conditions: K562, 24 h; procedure, shortened: as §1
HeLa = experiment: Cytotoxicity against human HeLa cells assessed as growth inhibition after 24 hrs by MTT assay; type: functional, cell-based; procedure, shortened: as §1
[3] = Cytotoxicity against human BEAS2B cells assessed as growth inhibition after 24 hrs by MTT assay; type: cell-based; conditions: BEAS-2B; procedure, shortened: as §1
HUVEC = experiment: Antiangiogenic activity against HUVEC cells assessed as inhibition of VEGF-induced tube formation after 8 hrs by microscopic analysis; type: functional, cell-based; conditions: Homo sapiens
Procedure, shortened: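 HUVECs trypsinized and seeded on Matrigel (polymerized 1 h, 37 °C) at 10^5 cells/well, incubated with compound at 0.1, 1 and 10 µg/mL for 8 h at 37 °C in CO2 until tube networks formed; Pazopanib as positive control. Morphology imaged in five random fields per well; experiment repeated 3 times.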

[4] = molecular target: Fibroblast growth factor receptor 1 (Homo sapiens) (UniProt P11362); experiment: Inhibition of human recombinant FGFR1 at 1 uM after 50 mins by microtiter plate based luciferase reporter gene assay
Fibroblast growth factor receptor 1 (Homo sapiens), sequence (P11362 22-822 limits assumed): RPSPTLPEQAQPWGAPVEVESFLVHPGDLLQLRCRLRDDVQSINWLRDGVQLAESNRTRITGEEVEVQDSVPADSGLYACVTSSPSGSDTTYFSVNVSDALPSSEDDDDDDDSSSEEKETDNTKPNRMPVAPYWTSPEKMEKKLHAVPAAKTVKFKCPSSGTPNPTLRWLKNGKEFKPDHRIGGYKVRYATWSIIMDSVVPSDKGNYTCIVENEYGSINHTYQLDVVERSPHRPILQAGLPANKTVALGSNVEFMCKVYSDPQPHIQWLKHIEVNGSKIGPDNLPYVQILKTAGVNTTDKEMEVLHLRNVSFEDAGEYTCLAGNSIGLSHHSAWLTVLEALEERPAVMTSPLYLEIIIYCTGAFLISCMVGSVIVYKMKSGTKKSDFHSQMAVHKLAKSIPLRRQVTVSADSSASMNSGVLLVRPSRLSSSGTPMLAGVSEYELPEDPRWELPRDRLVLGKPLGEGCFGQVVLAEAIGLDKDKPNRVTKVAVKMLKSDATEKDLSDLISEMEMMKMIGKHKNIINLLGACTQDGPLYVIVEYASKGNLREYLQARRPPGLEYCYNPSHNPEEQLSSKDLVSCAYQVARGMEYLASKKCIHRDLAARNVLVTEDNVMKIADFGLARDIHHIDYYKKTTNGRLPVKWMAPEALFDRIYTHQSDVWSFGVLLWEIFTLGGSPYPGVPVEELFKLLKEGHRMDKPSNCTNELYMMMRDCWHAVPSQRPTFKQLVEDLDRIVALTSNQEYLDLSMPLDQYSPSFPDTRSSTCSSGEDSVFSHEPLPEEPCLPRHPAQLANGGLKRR

Danio rerio [5] = species: Danio rerio; experiment: Antiangiogenic activity against transgenic zebra fish embryos expressing green fluorescence protein assessed as inhibition of intersegmental vessel formation at 100 uM after 24 hrs by confocal fluorescence microscopy; type: functional, organism-based
Procedure, shortened: (§2)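 Tg(flk1:GFP) embryos, dechorionated one day post-fertilization, 10 per well in 3 mL assay solution with 0.1% PTU added; compounds at 10, 50, 100 µM, 0.2% DMSO as vehicle control, vatalanib as positive control; 28 °C. ISV formation scored by confocal microscopy (50- and 100-fold) after 24 h treatment; repeated at least three times.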

[6] = molecular target: Vascular endothelial growth factor receptor 2 (Homo sapiens) (UniProt P35968); conditions: at 1 µM
Vascular endothelial growth factor receptor 2 (Homo sapiens), sequence (P35968 whole entry): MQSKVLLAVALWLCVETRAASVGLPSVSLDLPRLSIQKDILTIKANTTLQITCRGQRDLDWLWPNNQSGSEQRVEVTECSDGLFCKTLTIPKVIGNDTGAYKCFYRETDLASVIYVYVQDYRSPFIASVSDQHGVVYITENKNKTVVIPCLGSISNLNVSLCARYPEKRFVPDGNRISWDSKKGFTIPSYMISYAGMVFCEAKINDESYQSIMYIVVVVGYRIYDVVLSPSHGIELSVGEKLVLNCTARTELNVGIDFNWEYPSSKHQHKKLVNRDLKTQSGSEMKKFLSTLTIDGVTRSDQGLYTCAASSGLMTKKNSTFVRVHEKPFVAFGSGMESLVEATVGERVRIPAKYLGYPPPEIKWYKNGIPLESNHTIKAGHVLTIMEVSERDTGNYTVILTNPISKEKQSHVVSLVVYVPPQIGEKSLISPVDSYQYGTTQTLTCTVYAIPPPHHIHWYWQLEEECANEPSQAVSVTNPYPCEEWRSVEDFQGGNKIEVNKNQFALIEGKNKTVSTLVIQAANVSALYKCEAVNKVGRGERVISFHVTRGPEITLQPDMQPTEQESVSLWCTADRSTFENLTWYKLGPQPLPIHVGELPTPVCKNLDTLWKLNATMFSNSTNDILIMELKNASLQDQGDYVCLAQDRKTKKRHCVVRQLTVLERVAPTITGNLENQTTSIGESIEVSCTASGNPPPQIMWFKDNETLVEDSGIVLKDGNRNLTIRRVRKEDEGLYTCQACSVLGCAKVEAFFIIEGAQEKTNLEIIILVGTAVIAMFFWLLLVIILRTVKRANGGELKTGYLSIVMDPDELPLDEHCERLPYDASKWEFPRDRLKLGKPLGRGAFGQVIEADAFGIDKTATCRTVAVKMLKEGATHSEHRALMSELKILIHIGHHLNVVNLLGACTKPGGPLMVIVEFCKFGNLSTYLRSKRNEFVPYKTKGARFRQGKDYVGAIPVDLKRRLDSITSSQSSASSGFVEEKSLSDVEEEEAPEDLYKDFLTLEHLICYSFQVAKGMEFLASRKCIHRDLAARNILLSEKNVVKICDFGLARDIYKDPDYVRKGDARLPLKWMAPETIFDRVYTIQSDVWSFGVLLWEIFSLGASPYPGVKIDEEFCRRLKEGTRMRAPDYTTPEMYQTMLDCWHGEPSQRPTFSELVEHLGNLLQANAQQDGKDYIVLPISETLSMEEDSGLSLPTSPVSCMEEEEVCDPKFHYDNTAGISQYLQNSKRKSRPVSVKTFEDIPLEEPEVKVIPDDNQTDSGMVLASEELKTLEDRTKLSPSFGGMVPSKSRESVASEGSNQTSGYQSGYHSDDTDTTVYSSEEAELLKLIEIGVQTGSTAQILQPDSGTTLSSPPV

Danio rerio [7] = species: Danio rerio; experiment: Antiangiogenic activity against transgenic zebra fish embryos expressing green fluorescence protein assessed as inhibition of intersegmental vessel formation at 10 to 100 uM after 24 hrs by confocal fluorescence microscopy; type: functional, organism-based; procedure, shortened: as §2

| SMILES | IC50 (MCF7) [µM] | IC50 [1] [µM] | IC50 [2] [µM] | IC50 (K562) [µM] | IC50 (HeLa) [µM] | IC50 [3] [µM] | inhibition (HUVEC) | inhibition [4] [%] | inhibition (Danio rerio [5]) | inhibition [6] [%] | inhibition (Danio rerio [7]) |
| --- | --- | --- | --- | --- | --- | --- | --- | --- | --- | --- | --- |
| Cc1ccc(C(=O)Nc2ccc(Cn3c(=O)c(C)nc4ccccc43)cc2)cc1 | > 100 | > 100 | > 100 | > 100 | > 100 | > 100 | – | – | – | – | – |
| Cc1nc2ccccc2nc1OCC(=O)Nc1ccc(Cl)cc1 | > 100 | > 100 | 68 | > 100 | > 100 | > 100 | – | – | – | – | – |
| COc1cc2nc(/C=C\c3ccncc3)c(=O)n(CC(=O)Nc3ccccc3)c2cc1OC | > 100 | 55.6 | > 100 | > 100 | > 100 | > 100 | – | – | – | – | – |
| Cc1ccc(NC(=O)COc2nc3ccccc3nc2C)cc1 | > 100 | > 100 | > 100 | > 100 | 74.6 | > 100 | – | – | – | – | – |
| Cc1nc2ccccc2n(CC(=O)Nc2ccc(Cl)cc2)c1=O | > 100 | 40.2 | > 100 | > 100 | > 100 | > 100 | Dose-dependent effect | 0 | Active | 19 | – |
| Cc1nc2ccccc2n(CC(=O)Nc2ccc(F)cc2)c1=O | > 100 | > 100 | > 100 | > 100 | 55.5 | > 100 | – | – | – | – | – |
| Cc1nc2ccccc2n(Cc2ccc(NC(=O)c3ccc(Cl)cc3)cc2)c1=O | 47.6 | > 100 | 39.6 | > 100 | > 100 | > 100 | – | – | – | – | – |
| O=C(COc1nc2ccccc2nc1/C=C\c1ccncc1)Nc1ccc(Cl)cc1 | > 100 | > 100 | > 100 | 49.9 | > 100 | > 100 | Dose-dependent effect | 0 | – | 37 | Active |
| O=C(Cn1c(=O)c(/C=C\c2ccncc2)nc2ccccc21)Nc1ccccc1 | > 100 | > 100 | > 100 | 55.5 | > 100 | > 100 | – | – | – | – | – |
| O=C(Cn1c(=O)c(/C=C\c2ccncc2)nc2ccccc21)Nc1ccc(F)cc1 | 49 | > 100 | 59.9 | > 100 | > 100 | > 100 | Dose-dependent effect | 2 | – | 6 | inactive |
| COc1ccc(NC(=O)Cn2c(=O)c(/C=C\c3ccncc3)nc3ccccc32)cc1OC | > 100 | > 100 | > 100 | 55.2 | > 100 | > 100 | – | – | – | – | – |
| Cc1ccc(Nc2nccc(N(C)c3ccc4c(C)n(C)nc4c3)n2)cc1S(N)(=O)=O [PAZOPANIB] | 76.8 | 50.2 | > 100 | 89.3 | > 100 | > 100 | – | – | – | – | – |
| O=C(Cn1c(=O)c(/C=C\c2ccncc2)nc2ccccc21)Nc1ccc(Cl)cc1 | > 100 | > 100 | > 100 | 50.4 | > 100 | > 100 | Dose-dependent effect | 5 | – | 44 | Dose-dependent effect |
| Cc1ccc(NC(=O)COc2nc3ccccc3nc2/C=C\c2ccncc2)cc1 | 60.2 | > 100 | > 100 | > 100 | > 100 | > 100 | – | – | – | – | – |
| O=C(Cn1c(=O)c(/C=C\c2ccncc2)nc2ccccc21)Nc1ccc(Cl)c(Cl)c1 | 47.6 | > 100 | > 100 | > 100 | > 100 | > 100 | Dose-dependent effect | 8 | – | 56 | Dose-dependent effect |
| Cc1ccccc1NC(=O)Cn1c(=O)c(/C=C\c2ccncc2)nc2ccccc21 | > 100 | 69.7 | > 100 | > 100 | > 100 | > 100 | – | – | – | – | – |

Reference: ChEMBL document CHEMBL3774355, “Quinoxalinone (Part II). Discovery of (Z)-3-(2-(pyridin-4-yl)vinyl)quinoxalinone derivates as potent VEGFR-2 kinase inhibitors” (Bioorg Med Chem, 2016)
